Calls of active or inactive are those of the source. The rule behind the calls is not given here.
Tests used:
PC-9 = experiment: Antitumor activity against human PC9 cells xenografted in BALB/C nude mouse assessed as decrease in tumor weight at 15 to 30 mg/kg, ip qd administered for 19 days measured for 23 days; assay type: functional, organism-based
Method in brief: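 Six-week-old BALB/C-nu mice given 2×10^6 PC-9 cells subcutaneously in the right flank. At tumour size ~0.2-0.4 cm³, randomised, 5 mice/group. Dosed ip daily for 19 days at 15 or 30 mg/kg, vehicle DMSO:Span-80:ddH₂O = 2:1:50; vehicle-treated control group. Tumour volume = (W²×L)/2. Tumours weighed.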

HCC827 [1] = experiment: Induction of apoptosis in human HCC827 cells assessed as necrotic cells at 1000 nM after 48 hrs by Annexin V-FITC/PI staining based flow cytometry (reference value: 1.41%); assay type: functional
Mus musculus [2] = experiment: In vivo inhibition of AKT phosphorylation in tumor of BALB/C nude mouse xenografted with human PC9 cells at 15 to 30 mg/kg, ip qd administered for 19 days by immunoblot method; assay type: functional, organism-based
NCI-H1975 [3] = experiment: Induction of apoptosis in human NCI-H1975 cells assessed as late apoptotic cells at 500 nM after 48 hrs by Annexin V-FITC/PI staining based flow cytometry (reference value: 1.91%); assay type: functional
Mus musculus [4] = experiment: In vivo inhibition of ERK1/2 phosphorylation in tumor of BALB/C nude mouse xenografted with human PC9 cells at 15 to 30 mg/kg, ip qd administered for 19 days by immunoblot method; assay type: functional, organism-based
HCC827 [5] = experiment: Induction of apoptosis in human HCC827 cells assessed as early apoptotic cells at 500 nM after 48 hrs by Annexin V-FITC/PI staining based flow cytometry (reference value: 2.83%); assay type: functional
NCI-H3255 [6] = experiment: Induction of apoptosis in human H3255 cells assessed as viable cells at 1000 nM after 48 hrs by Annexin V-FITC/PI staining based flow cytometry (reference value: 87.9%); assay type: functional; conditions: NCI-H3255, 48 h, read-out: Activity
A-431 [7] = experiment: Induction of apoptosis in human A431 cells assessed as early apoptotic cells after 48 hrs by Annexin V-FITC/PI staining based flow cytometry; assay type: functional, cell-based
Mus musculus [8] = experiment: In vivo inhibition of EGFR phosphorylation in tumor of BALB/C nude mouse xenografted with human PC9 cells at 15 to 30 mg/kg, ip qd administered for 19 days by immunoblot method; assay type: functional, organism-based
NCI-H3255 [9] = experiment: Induction of apoptosis in human H3255 cells assessed as viable cells at 250 nM after 48 hrs by Annexin V-FITC/PI staining based flow cytometry (reference value: 87.9%); assay type: functional; conditions: NCI-H3255, 48 h, read-out: Activity
NCI-H3255 [10] = experiment: Induction of apoptosis in human H3255 cells assessed as early apoptotic cells at 250 nM after 48 hrs by Annexin V-FITC/PI staining based flow cytometry (reference value: 3.22%); assay type: functional
A-431 [11] = experiment: Induction of apoptosis in human A431 cells assessed as early apoptotic cells at 250 nM after 48 hrs by Annexin V-FITC/PI staining based flow cytometry (reference value: 3.40%); assay type: functional
NCI-H1975 [12] = experiment: Cell cycle arrest in human NCI-H1975 cells assessed as accumulation at G2/M phase after 24 hrs by propidium iodide staining based flow cytometry; assay type: functional
Method in brief: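 NCI-H1975 cells (2×10^5) seeded in 6-well plates overnight, then treated 24 h at 50, 100, 250 or 500 nM; 1‰ DMSO medium as control. Cells harvested, washed in cold PBS, fixed in 70% cold ethanol at −20 °C overnight, stained with PI/RNase buffer and analysed by flow cytometry. n=3.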

NCI-H3255 [13] = experiment: Induction of apoptosis in human H3255 cells assessed as early apoptotic cells at 1000 nM after 48 hrs by Annexin V-FITC/PI staining based flow cytometry (reference value: 3.22%); assay type: functional
[14] = target: T1, Epidermal growth factor receptor (Homo sapiens, UniProt P00533); experiment: Inhibition of EGFR in human HCC827 cells assessed as decrease in EGF-induced AKT phosphorylation by Western blot method; assay type: cell-based
T1 sequence (P00533 whole entry): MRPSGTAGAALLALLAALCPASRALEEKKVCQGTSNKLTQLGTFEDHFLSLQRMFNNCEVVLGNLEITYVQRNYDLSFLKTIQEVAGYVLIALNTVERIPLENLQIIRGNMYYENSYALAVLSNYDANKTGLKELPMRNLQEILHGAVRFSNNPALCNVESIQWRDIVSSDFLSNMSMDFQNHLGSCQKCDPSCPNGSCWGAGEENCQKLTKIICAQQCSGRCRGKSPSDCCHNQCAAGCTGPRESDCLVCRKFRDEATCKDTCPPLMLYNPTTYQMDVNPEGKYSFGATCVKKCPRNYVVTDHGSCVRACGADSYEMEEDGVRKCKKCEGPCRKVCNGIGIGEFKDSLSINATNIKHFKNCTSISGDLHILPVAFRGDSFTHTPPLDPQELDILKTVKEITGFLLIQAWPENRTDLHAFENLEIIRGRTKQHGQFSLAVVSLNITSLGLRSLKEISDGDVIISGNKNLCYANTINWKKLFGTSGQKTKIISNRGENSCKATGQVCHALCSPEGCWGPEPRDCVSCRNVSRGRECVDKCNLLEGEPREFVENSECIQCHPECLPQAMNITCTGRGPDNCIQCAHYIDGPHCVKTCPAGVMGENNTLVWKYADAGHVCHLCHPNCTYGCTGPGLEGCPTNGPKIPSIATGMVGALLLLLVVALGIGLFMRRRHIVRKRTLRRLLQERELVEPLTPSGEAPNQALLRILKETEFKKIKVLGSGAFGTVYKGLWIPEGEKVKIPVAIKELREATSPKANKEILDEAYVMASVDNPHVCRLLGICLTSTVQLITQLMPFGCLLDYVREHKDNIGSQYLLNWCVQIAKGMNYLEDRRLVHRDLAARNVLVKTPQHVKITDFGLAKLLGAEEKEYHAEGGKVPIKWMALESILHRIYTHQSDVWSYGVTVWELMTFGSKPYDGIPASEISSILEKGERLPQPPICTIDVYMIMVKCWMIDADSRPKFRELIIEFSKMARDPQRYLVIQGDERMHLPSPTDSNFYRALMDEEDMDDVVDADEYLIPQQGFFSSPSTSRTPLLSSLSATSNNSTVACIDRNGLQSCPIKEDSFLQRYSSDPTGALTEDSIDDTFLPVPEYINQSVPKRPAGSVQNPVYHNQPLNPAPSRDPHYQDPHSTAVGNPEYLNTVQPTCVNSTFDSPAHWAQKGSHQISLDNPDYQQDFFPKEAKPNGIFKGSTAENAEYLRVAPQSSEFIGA
Method in brief: (§1)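 Cell lysates prepared in protein lysis buffer and cleared at 12,000 g for 10 min at 4 °C. 50 μg protein per lane was run on a gel, transferred to PVDF and immunoblotted, with GAPDH as the loading control.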

HCC827 [15] = experiment: Induction of apoptosis in human HCC827 cells assessed as late apoptotic cells at 1000 nM after 48 hrs by Annexin V-FITC/PI staining based flow cytometry (reference value: 1.15%); assay type: functional
NCI-H1975 [16] = experiment: Induction of apoptosis in human NCI-H1975 cells assessed as late apoptotic cells at 1000 nM after 48 hrs by Annexin V-FITC/PI staining based flow cytometry (reference value: 1.91%); assay type: functional
[17] = target: T1, Epidermal growth factor receptor; experiment: Inhibition of EGF-induced EGFR autophosphorylation at Y1068 residues in human H1975 cells by Western blot method; assay type: cell-based; method in brief: as §1
NCI-H3255 [18] = experiment: Induction of apoptosis in human H3255 cells assessed as necrotic cells at 250 nM after 48 hrs by Annexin V-FITC/PI staining based flow cytometry (reference value: 7.06%); assay type: functional
[19] = MRT (0 to t) in Sprague-Dawley rat at 30 mg/kg, po by UPLC-MS/MS analysis; assay type: ADME, organism-based; conditions: in vivo
Method in brief: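 Male and female Sprague-Dawley rats (200–220 g) were fasted 12 h and given a single oral dose of 30 mg/kg as a 0.5% CMC-Na suspension. Blood was sampled at 0.083, 0.25, 0.5, 1, 2, 4, 8 and 24 h and centrifuged at 4000 r/min for 10 min. Plasma was quantified by UPLC–MS/MS.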

Mus musculus [20] = experiment: In vivo inhibition of EGFR phosphorylation in tumor of BALB/C nude mouse xenografted with human PC9 cells at 15 to 30 mg/kg, ip qd administered for 19 days by immunohistochemical analysis; assay type: functional, organism-based
NCI-H1975 [21] = experiment: Induction of apoptosis in human NCI-H1975 cells assessed as late apoptotic cells at 250 nM after 48 hrs by Annexin V-FITC/PI staining based flow cytometry (reference value: 1.91%); assay type: functional
A-431 [22] = experiment: Induction of apoptosis in human A431 cells assessed as viable cells at 500 nM after 48 hrs by Annexin V-FITC/PI staining based flow cytometry (reference value: 90.3%); assay type: functional; conditions: A-431, 48 h, read-out: Activity
HCC827 [23] = experiment: Induction of apoptosis in human HCC827 cells assessed as early apoptotic cells at 1000 nM after 48 hrs by Annexin V-FITC/PI staining based flow cytometry (reference value: 2.83%); assay type: functional
NCI-H1975 [24] = experiment: Induction of apoptosis in human NCI-H1975 cells assessed as necrotic cells at 250 nM after 48 hrs by Annexin V-FITC/PI staining based flow cytometry (reference value: 2.31%); assay type: functional
A-431 [25] = experiment: Induction of apoptosis in human A431 cells assessed as necrotic cells at 250 nM after 48 hrs by Annexin V-FITC/PI staining based flow cytometry (reference value: 4.16%); assay type: functional

## COc1cccc(Nc2cc(Nc3cc(OC)ccc3OC)ncn2)c1
PC-9
  Activity: Active
HCC827 [1]
  Activity: 12.6%
Mus musculus [2]
  inhibition: Active
NCI-H1975 [3]
  Activity: 15.5%
Mus musculus [4]
  inhibition: Active
HCC827 [5]
  Activity: 21.3%
NCI-H3255 [6]
  viability at 1 µM: 65.4%
A-431 [7]
  Activity: Dose-dependent effect
Mus musculus [8]
  inhibition: Active
NCI-H3255 [9]
  viability at 0.25 µM: 79.2%
NCI-H3255 [10]
  Activity: 13.3%
A-431 [11]
  Activity: 10.8%
NCI-H1975 [12]
  Activity: Dose-dependent effect
NCI-H3255 [13]
  Activity: 17.6%
[14]
  inhibition: Dose-dependent effect
HCC827 [15]
  Activity: 14.4%
NCI-H1975 [16]
  Activity: 18.2%
[17]
  inhibition: Dose-dependent effect
NCI-H3255 [18]
  Activity: 4.27%
[19]
  MRT last: 6.66 h
Mus musculus [20]
  inhibition: Active
NCI-H1975 [21]
  Activity: 13.5%
A-431 [22]
  viability at 0.5 µM: 70.7%
HCC827 [23]
  Activity: 19.6%
NCI-H1975 [24]
  Activity: 7.95%
A-431 [25]
  Activity: 3.41%

From ChEMBL document CHEMBL4265907, “Design, synthesis and pharmacological evaluation of N4,N6-disubstituted pyrimidine-4,6-diamine derivatives as potent EGFR inhibitors in non-small cell lung cancer” (Eur J Med Chem, 2018)
